How the values were obtained:
Assay type in all cases: functional
Rattus norvegicus [1] = experiment: Kidney uptake after 4 hr was determined in female Fischer rats after [125I]-labeled compound complexed with bovine serum albumin was injected intravenously
Procedure, shortened: (§1)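 Female Fischer 344 rats (fed ad libitum) under ether anaesthesia received the ¹²⁵I fatty acid in a lateral tail vein. Dose was ~3.8–4.8 μCi per rat (sp act ~125–240 mCi/mmol), given in 0.5 mL 6% bovine albumin (final ethanol 10%) after filtration. Four rats per time point were used. Tissue radioactivity is % injected dose/g, mean with range, calculated against standards of the injected solution.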

Rattus norvegicus [2] = experiment: Blood uptake after 3 day was determined in female Fischer rats after [125I]-labeled compound complexed with bovine serum albumin was injected intravenously; procedure, shortened: as §1
Rattus norvegicus [3] = experiment: Heart uptake after 5 min was determined in female Fischer rats after [125I]-labeled compound complexed with bovine serum albumin was injected intravenously; procedure, shortened: as §1
[4] = Ratio of heart to blood uptake after 60 min was determined in female Fischer rats after [125I]-labeled compound complexed with bovine serum albumin was injected intravenously
Procedure, shortened: (§2)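 Female Fischer 344 rats (food and water ad libitum) given the 125I-labelled fatty acid in 6% bovine albumin with 10% final ethanol, filtered, 0.5 mL into a lateral tail vein under ether anaesthesia. Four rats per time point. Tissue activity expressed as % injected dose/g against assayed injectate standards. Mean heart/tissue ratios were calculated from mean %ID/g values.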

Rattus norvegicus [5] = experiment: Blood uptake after 2 hr was determined in female Fischer rats after [125I]-labeled compound complexed with bovine serum albumin was injected intravenously; procedure, shortened: as §1
[6] = Ratio of heart to liver uptake after 120 min was determined in female Fischer rats after [125I]-labeled compound complexed with bovine serum albumin was injected intravenously; procedure, shortened: as §2
Rattus norvegicus [7] = experiment: Kidney uptake after 3 days was determined in female Fischer rats after [125I]-labeled compound complexed with bovine serum albumin was injected intravenously; procedure, shortened: as §1
Rattus norvegicus [8] = experiment: Heart uptake after 3 day was determined in female Fischer rats after [125I]-labeled compound complexed with bovine serum albumin was injected intravenously; procedure, shortened: as §1
[9] = Ratio of heart to lungs uptake after 120 min was determined in female Fischer rats after [125I]-labeled compound complexed with bovine serum albumin was injected intravenously; procedure, shortened: as §2
Rattus norvegicus [10] = experiment: Heart uptake after 30 min was determined in female Fischer rats after [125I]-labeled compound complexed with bovine serum albumin was injected intravenously; procedure, shortened: as §1
[11] = Ratio of heart to blood uptake after 5 min was determined in female Fischer rats after [125I]-labeled compound complexed with bovine serum albumin was injected intravenously; procedure, shortened: as §2
[12] = Ratio of heart to lungs uptake after 60 min was determined in female Fischer rats after [125I]-labeled compound complexed with bovine serum albumin was injected intravenously; procedure, shortened: as §2
Rattus norvegicus [13] = experiment: Thyroid uptake after 3 days was determined in female Fischer rats after [125I]-labeled compound complexed with bovine serum albumin was injected intravenously
Procedure, shortened: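 Female Fischer 344 rats with free access to food and water. The 125I-labelled fatty acid (~3.8–4.8 μCi; sp act. ~125–240 mCi/mmol) was complexed with 6% bovine serum albumin (10% final ethanol), filtered, and 0.5 mL was injected via a lateral tail vein under ether anaesthesia. Four rats per time point. Values are mean % injected dose/g, calculated against injectate standards. Thyroid weight was taken as 7.5 mg/100 g body weight.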

Rattus norvegicus [14] = experiment: Kidney uptake after 60 min was determined in female Fischer rats after [125I]-labeled compound complexed with bovine serum albumin was injected intravenously; procedure, shortened: as §1
[15] = Ratio of heart to blood uptake after 240 min was determined in female Fischer rats after [125I]-labeled compound complexed with bovine serum albumin was injected intravenously; procedure, shortened: as §2
Rattus norvegicus [16] = experiment: Kidney uptake after 2 hr was determined in female Fischer rats after [125I]-labeled compound complexed with bovine serum albumin was injected intravenously; procedure, shortened: as §1
Rattus norvegicus [17] = experiment: Liver uptake after 3 day was determined in female Fischer rats after [125I]-labeled compound complexed with bovine serum albumin was injected intravenously; procedure, shortened: as §1
Rattus norvegicus [18] = experiment: Kidney uptake after 30 min was determined in female Fischer rats after [125I]-labeled compound complexed with bovine serum albumin was injected intravenously; procedure, shortened: as §1
Rattus norvegicus [19] = experiment: Kidney uptake after 1 day was determined in female Fischer rats after [125I]-labeled compound complexed with bovine serum albumin was injected intravenously; procedure, shortened: as §1
Rattus norvegicus [20] = experiment: Kidney uptake after 5 min was determined in female Fischer rats after [125I]-labeled compound complexed with bovine serum albumin was injected intravenously; procedure, shortened: as §1
Rattus norvegicus [21] = experiment: Lungs uptake after 1 day was determined in female Fischer rats after [125I]-labeled compound complexed with bovine serum albumin was injected intravenously; procedure, shortened: as §1
Rattus norvegicus [22] = experiment: Kidneys uptake after 30 min was determined in female Fischer rats after [125I]-labeled compound complexed with bovine serum albumin was injected intravenously; procedure, shortened: as §1
Rattus norvegicus [23] = experiment: Kidneys uptake after 4 hr was determined in female Fischer rats after [125I]-labeled compound complexed with bovine serum albumin was injected intravenously; procedure, shortened: as §1
Rattus norvegicus [24] = experiment: Kidneys uptake after 60 min was determined in female Fischer rats after [125I]-labeled compound complexed with bovine serum albumin was injected intravenously; procedure, shortened: as §1
Rattus norvegicus [25] = experiment: Kidneys uptake after 3 days was determined in female Fischer rats after [125I]-labeled compound complexed with bovine serum albumin was injected intravenously; procedure, shortened: as §1
Rattus norvegicus [26] = experiment: Liver uptake after 3 days was determined in female Fischer rats after [125I]-labeled compound complexed with bovine serum albumin was injected intravenously; procedure, shortened: as §1
Rattus norvegicus [27] = experiment: Blood uptake after 3 days was determined in female Fischer rats after [125I]-labeled compound complexed with bovine serum albumin was injected intravenously; procedure, shortened: as §1
Rattus norvegicus [28] = experiment: Kidneys uptake after 5 min was determined in female Fischer rats after [125I]-labeled compound complexed with bovine serum albumin was injected intravenously; procedure, shortened: as §1
Rattus norvegicus [29] = experiment: Kidneys uptake after 1 day was determined in female Fischer rats after [125I]-labeled compound complexed with bovine serum albumin was injected intravenously; procedure, shortened: as §1
Rattus norvegicus [30] = experiment: Heart uptake after 3 days was determined in female Fischer rats after [125I]-labeled compound complexed with bovine serum albumin was injected intravenously; procedure, shortened: as §1
Rattus norvegicus [31] = experiment: Kidneys uptake after 2 hr was determined in female Fischer rats after [125I]-labeled compound complexed with bovine serum albumin was injected intravenously; procedure, shortened: as §1

Structure (SMILES) | Injected dose/g (Rattus norvegicus [3]) | Ratio [4] | Injected dose/g (Rattus norvegicus [5]) | Ratio [6] | Ratio [9] | Injected dose/g (Rattus norvegicus [10]) | Ratio [11] | Ratio [12] | Injected dose/g (Rattus norvegicus [13]) | Ratio [15] | Injected dose/g (Rattus norvegicus [21]) | further results
O=C(O)CCCCCCC[Te]CCCCCCC/C=C/I | 4.83% | 14 | 0.44% | 0.84 | 2.7 | 3.76% | 21 | 3.3 | 267% | 4 | 0.55% | Injected dose/g (Rattus norvegicus [1]): 1.19%; Injected dose/g (Rattus norvegicus [2]): 0.21%; Injected dose/g (Rattus norvegicus [7]): 0.22%; Injected dose/g (Rattus norvegicus [8]): 0.28%; Injected dose/g (Rattus norvegicus [14]): 1.52%; Injected dose/g (Rattus norvegicus [16]): 1.27%; Injected dose/g (Rattus norvegicus [17]): 0.64%; Injected dose/g (Rattus norvegicus [18]): 1.38%; Injected dose/g (Rattus norvegicus [19]): 0.59%; Injected dose/g (Rattus norvegicus [20]): 1.58%
O=C(O)CCCCCCCCC[Te]CCCCC/C=C/I | 3.09% | 5 | 0.81% | 1.1 | 1.9 | 3.05% | 7 | 1.8 | 227% | 2 | 0.76% | Injected dose/g (Rattus norvegicus [22]): 1.85%; Injected dose/g (Rattus norvegicus [23]): 1.42%; Injected dose/g (Rattus norvegicus [24]): 1.92%; Injected dose/g (Rattus norvegicus [25]): 0.21%; Injected dose/g (Rattus norvegicus [26]): 0.19%; Injected dose/g (Rattus norvegicus [27]): 0.34%; Injected dose/g (Rattus norvegicus [28]): 2.22%; Injected dose/g (Rattus norvegicus [29]): 0.62%; Injected dose/g (Rattus norvegicus [30]): 0.34%; Injected dose/g (Rattus norvegicus [31]): 1.51%

Reference: ChEMBL document CHEMBL1122777, “Effect of tellurium position on the myocardial uptake of radioiodinated 18-iodotellura-17-octadecenoic acid analogues” (1984)
